According to the RNAGym collection of RNA variant scans (doi:10.1126/science.aae0568):
Variants at the floor of the assay were thinned out.

B1: tRNA (parent)
chain: GUUCCGUUGGCGUAAUGGUAACGCGUCUCCCUCCUAAGGAGAAGACUGCGGGUUCGAGUCCCGUACGGAACG

Variants of: B1
Assay: yeast fitness relative to wild type (ratio to wild type); higher = fitter; tRNA-Arg(CCU), competitive growth, 37 C, YPD
In short: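 Variants of the tRNA-Arg(CCU) gene were chemically synthesised with a 3% per-site mutation rate across 69 sites and placed at the native genomic locus in Saccharomyces cerevisiae. Six parallel replicates of the pooled strains were competed in YPD at 37°C for 24 hours, and gene amplicons from the start and end populations were read by 100-nucleotide paired-end sequencing. Darwinian fitness relative to wild type was derived from changes in genotype frequencies. Genotypes required ≥ 100 starting reads, and estimates < 0.5 were set to 0.5.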

Row | Variant | yeast fitness
1 | A40C A57U | 0.789
2 | A40C A57C | 0.637
3 | A40G G44C A57G C60A | ≤ 0.5
4 | A40C U59G C60G | ≤ 0.5
5 | G39C U47A A57C | ≤ 0.5
6 | A40G C62U C66G A69C | ≤ 0.5
7 | G39C G48C | 0.688
8 | A40G C61U | 0.741
9 | A40G C61G | 0.628
10 | A40U C60U | 0.832
11 | A40G C62U A65U | ≤ 0.5
12 | A40G A43U C46G C49G C62U | 0.532
13 | A40U A45G C60A | ≤ 0.5
14 | A40U A42C C66A | ≤ 0.5
15 | G39C U54G | 0.547
16 | A40C A43G C60U C61U | ≤ 0.5
17 | A40C C49G A65G | 0.584
18 | A40G A65C | 0.858
19 | A40G A65G | 0.984
20 | A40G A65U | 0.813
21 | A40G C55A C61U | ≤ 0.5
22 | A40C A45G G63A | 0.518
23 | G39C C55G C66U | ≤ 0.5
24 | A40C A45C | 0.616

Row | Variant | yeast fitness
25 | G39C G50C C61G | ≤ 0.5
26 | G39C A70U | 0.873
27 | G39C A70C | 0.769
28 | G39C A70G | 0.915
29 | G39C C60G G67C | ≤ 0.5
30 | G39C C46U G56A | 0.694
31 | A40U A57G U59C U64G | ≤ 0.5
32 | A40C A42C G68C | 0.569
33 | A40G C62U C66A A70C | 0.563
34 | A40G G58C C61G A65C | ≤ 0.5
35 | G39C A43G G48C G50A | ≤ 0.5
36 | A40G G41A A42C A43G G44A A70U | ≤ 0.5
37 | A40G C46U C60G C66G | ≤ 0.5
38 | A40U C49G A70U | 0.535
39 | A40C C49A | 0.668
40 | A40C C66U | 0.895
41 | A40C G56A A70G | 0.556
42 | A40G C46U U64C | 0.607
43 | A40G G67A A69C | 0.513
44 | A40G A42G A43G U59C | ≤ 0.5
45 | A40G G52A G56U | ≤ 0.5
46 | A40C A69G | 0.985
47 | A40G G48A G63A | 0.774
48 | A40C A42U | 0.782

Row | Variant | yeast fitness
49 | A40C A42C | 0.619
50 | G39C G44A C62G | 0.589
51 | A40C G56C | 0.609
52 | A40C G56A | 0.883
53 | A40G G51A C55U | 0.556
54 | A40C G41C G68C | 0.542
55 | A40U A42G | 0.983
56 | A40C C46G | 0.975
57 | G39C U59A | 0.779
58 | A40C C55G A69U | ≤ 0.5
59 | A40G G58A A69U | 1.04
60 | A40G U53A | 0.654
61 | A40C G68A | 0.933
62 | A40U A65C A69U | 0.699
63 | A40U A42G G63A | 0.511
64 | A40G C46U U53G | ≤ 0.5
65 | A40G C61U A70U | 0.612
66 | A40C C61A | 0.716
67 | A40C C61U | 0.799
68 | A40G A42G | 0.986
69 | A40G U64A | 0.737
70 | A40G A69U | 1.06
71 | A40U A43C U59C | 0.752
72 | A40G C49U U59A | 0.572

Row | Variant | yeast fitness
73 | A40C G48A C60G | 0.683
74 | A40G A57U | 0.624
75 | A40C A42C C49G | ≤ 0.5
76 | G39U A45G G51A | 0.527
77 | A40G A43U C49U C66U | ≤ 0.5
78 | A40G G68A | 0.953
79 | A40G G68C | 0.709
80 | A40U A43G A65U | 0.675
81 | A40U C55A G68U | ≤ 0.5
82 | A40C A57U G58A | 0.644
83 | A40G C62U | 0.715
84 | A40G C62A | 0.641
85 | G39C C66U A69U | 0.551
86 | A40G C46G U53G U64G | ≤ 0.5
87 | G39C G44C G52C | 0.623
88 | G39C C46G A70U | 0.603
89 | A40G U53A G63A | ≤ 0.5
90 | A40G G44A U47C | 0.571
91 | A40U C49U C61U A70G | ≤ 0.5
92 | G39C G48C C62G | ≤ 0.5
93 | A40G C49G | 0.655
94 | A40G C61U G68A | ≤ 0.5
95 | A40G C55U G56A U64G A69U | ≤ 0.5
96 | A40C G41A U47A G67C | 0.637

Row | Variant | yeast fitness
97 | G39C U59C U64C A70C | ≤ 0.5
98 | G39C C55G U59A G63A | ≤ 0.5
99 | G39C A45G | 0.661
100 | G39C C49A G51A | ≤ 0.5
101 | A40G G41A C55U | ≤ 0.5
102 | A40G C46A C61U G67A | ≤ 0.5
103 | A40U C49U C62A C66A | ≤ 0.5
104 | G39C G52A G68A | ≤ 0.5
105 | A40G A42U G67C | ≤ 0.5
106 | A40C A42U C49G | 0.624
107 | A40U A42G C55A | ≤ 0.5
108 | A40C A42U U53C C61G | ≤ 0.5
109 | G39U A40C C66A A69U | 0.642
110 | A40C C46U C55G A70U | 0.503
111 | A40C A57C C61A | ≤ 0.5
112 | A40U A45C | 0.871
113 | A40G C66U | 0.792
114 | A40G C49G U59G G67C | 0.706
115 | A40G A42G U59C | 0.618
116 | A40G G56A | 0.998
117 | G39C G56C A57G | ≤ 0.5
118 | G39C C55U | 0.572
119 | A40C A57G G67A | 0.554
120 | A40C U59A | 0.801

Row | Variant | yeast fitness
121 | A40U A70G | 0.934
122 | A40U A70U | 0.99
123 | A40U A70C | 0.941
124 | G39C C49G C66U | ≤ 0.5
125 | A40G G48A A65C G67C | ≤ 0.5
126 | G39C G58C | 0.83
127 | A40C C60A | 0.654
128 | A40C U53C U59A C66U | ≤ 0.5
129 | A40C G44A | 0.913
130 | G39C C49G A65U | ≤ 0.5
131 | G39U G52A G67U | ≤ 0.5
132 | A40G G50A | 0.944
133 | A40U A43C G52A | 0.667
134 | A40G A43G G67C | 0.725
135 | A40G C60U | 0.674
136 | G39C G68U | 0.762
137 | G39C A43U U53C | 0.606
138 | A40G A57U A65G | 0.531
139 | A40G A45C | 0.846
140 | G39U U53A C55U | 0.684
141 | A40C C62A | 0.651
142 | A40C C62G | 0.66
143 | A40C A43C | 1.04
144 | A40U A43U C60U C62U C66U | ≤ 0.5

Row | Variant | yeast fitness
145 | A40G A43G | 0.787
146 | A40G A43U | 0.995
147 | A40G A43C | 1.04
148 | A40U C49U C62U A69G | 0.904
149 | A40U A65G A70U | 0.591
150 | G39C U47A G58A G63A | ≤ 0.5
151 | A40G G48C | 0.866
152 | A40G G48A | 1.01
153 | G39U | 1
154 | G39C G51C C55G | ≤ 0.5
155 | A40C G51A | 0.84
156 | A40G C46A | 1.04
157 | A40C A45C A65G G68U | ≤ 0.5
158 | A40U C62U | 0.87
159 | G39U A45G G50C U54A G67A | 0.673
160 | A40G C55U | 0.663
161 | A40U A45U G67C | 0.582
162 | A40C A43G C61G C66U | 0.683
163 | A40C G52C C66U G67A | ≤ 0.5
164 | G39C C49U A65U | ≤ 0.5
165 | G39U A70C | 0.811
166 | A40U C55A | 0.584
167 | A40U C61U | 0.783
